Reference: paper PMC12335033 (BMC Oral Health, 2025)
Where a SMILES comes first, the peptide text is derived from it.

Legend:
type I collagen fiber = assay: Collagen fiber mineralization, TEM/SAED/EDS; details: 0.1 mM peptide, 7 d; for electron density distribution of collagen fiber (TEM): 3.90 mM CaCl2, 3.83 mM Na2HPO4, pH 7.0, 37 °C; for SAED arc-shaped patterns (hkl) of hydroxyapatite: 37 °C, control one ring (300); for calcium and phosphate distribution (EDS) / fiber mineralization: pH 7.0, 37 °C; for fiber mineralization: TEM
Outline: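 Type I collagen fibers self-assembled in 50 mM glycine/200 mM KCl (pH 9.2), room temperature, 20 min, on nickel grids at 37 °C for 12 h, then fixed in 0.05% glutaraldehyde for 1 h. Grids immersed at 37 °C for 7 d in 3.90 mM CaCl₂/3.83 mM Na₂HPO₄ (pH 7.0) with 0.1 mM peptide, changed every 24 h. Peptide-free control. Rinsed, ethanol-dehydrated; TEM, SAED, EDS.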

rat type I collagen [1] = target: rat type I collagen (Rattus norvegicus, UniProt P02454+P02466); assay: SPR affinity of peptides for type I collagen; assay type: binding; details: for Rmax: SPR, 1:1 binding; for kon: read-out: 1:1 binding ka; for koff: read-out: Kd (dissociation rate constant)
Outline: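 Rat type I collagen preconcentrated in sodium acetate (pH 5.0) and amine-coupled to a CM5 chip. Peptide in sodium acetate buffer at five concentrations, 30 µL/min; 100 s contact, 80 s dissociation. Regeneration with glycine 2.0 for 30 s. Three cycles, multicycle kinetics; K_D calculated.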

[2] = Dentin slice remineralization, SEM and tubule plugging rate; parameters: species or system human; details: 0.1 mM peptide 12 h; for plugging rate of dentinal tubules vs control: SEM 3,000×, p < 0.0001; for dentinal tubule diameters (SEM surface) / mineral depth in dentin tubules (SEM cross section) / mineral growth on dentin (SEM surface): then artificial saliva pH 7.0, 2 w
Outline: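 Human third-molar crown dentin cut to 5 × 5 × 2 mm slices and polished. Etched with 35% phosphoric gel for 30 s, 5.25% NaOCl for 1 min, sonicated 10 min. Soaked in 0.1 mM peptide for 12 h, rinsed, then 2 w in artificial saliva (pH 7.0) refreshed daily. Peptide-free control. SEM of surface and cross-section; plugging rate from open-tubule counts at 3,000×; n = 9; one-way ANOVA with Tukey.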

[3] = TEM/SAED/EDS of calcium phosphate; assay type: physicochemical; details: TEM; 0.1 mM peptide, pH 7.0; control: irregularly shaped aggregates
collagen membrane [4] = assay: TGA of mineralized collagen membrane; details: 0.1 mM peptide, 37 °C, 7 d; n = 9; p < 0.0001
[5] = Mechanical properties of remineralized dentin; parameters: species or system human; details: compared with MDP-a group; 2 w mineralization
Outline: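 Nanoindentation of the new mineral layer on dentin slices after 2 w of remineralization, tested alongside sound and etched slices. Conditions: 10 mN force, 10 s loading, 2 s hold, Poisson's ratio 0.28. Five points per sample, nine samples per group. Elastic modulus and microhardness derived from load–displacement curves; one-way ANOVA with Tukey.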

collagen membrane [6] = assay: Calcium ion adsorption by collagen membrane, ICP-MS; details: 0.1 mM peptide, pH 7.0, 37 °C, 7 d, n = 9, p < 0.0001
type I collagen = details: isothermal titration calorimetry and enzyme-linked immunosorbent assays; ref [14] (Lei et al.); cited from earlier work
rat type I collagen [7] = target: rat type I collagen (rat, UniProt P02454 152-1207; P02466 86-1125); assay: SPR
Chain of rat type I collagen (rat, UniProt P02454 152-1207; P02466 86-1125) (P02454 152-1207, chain 1 of 2): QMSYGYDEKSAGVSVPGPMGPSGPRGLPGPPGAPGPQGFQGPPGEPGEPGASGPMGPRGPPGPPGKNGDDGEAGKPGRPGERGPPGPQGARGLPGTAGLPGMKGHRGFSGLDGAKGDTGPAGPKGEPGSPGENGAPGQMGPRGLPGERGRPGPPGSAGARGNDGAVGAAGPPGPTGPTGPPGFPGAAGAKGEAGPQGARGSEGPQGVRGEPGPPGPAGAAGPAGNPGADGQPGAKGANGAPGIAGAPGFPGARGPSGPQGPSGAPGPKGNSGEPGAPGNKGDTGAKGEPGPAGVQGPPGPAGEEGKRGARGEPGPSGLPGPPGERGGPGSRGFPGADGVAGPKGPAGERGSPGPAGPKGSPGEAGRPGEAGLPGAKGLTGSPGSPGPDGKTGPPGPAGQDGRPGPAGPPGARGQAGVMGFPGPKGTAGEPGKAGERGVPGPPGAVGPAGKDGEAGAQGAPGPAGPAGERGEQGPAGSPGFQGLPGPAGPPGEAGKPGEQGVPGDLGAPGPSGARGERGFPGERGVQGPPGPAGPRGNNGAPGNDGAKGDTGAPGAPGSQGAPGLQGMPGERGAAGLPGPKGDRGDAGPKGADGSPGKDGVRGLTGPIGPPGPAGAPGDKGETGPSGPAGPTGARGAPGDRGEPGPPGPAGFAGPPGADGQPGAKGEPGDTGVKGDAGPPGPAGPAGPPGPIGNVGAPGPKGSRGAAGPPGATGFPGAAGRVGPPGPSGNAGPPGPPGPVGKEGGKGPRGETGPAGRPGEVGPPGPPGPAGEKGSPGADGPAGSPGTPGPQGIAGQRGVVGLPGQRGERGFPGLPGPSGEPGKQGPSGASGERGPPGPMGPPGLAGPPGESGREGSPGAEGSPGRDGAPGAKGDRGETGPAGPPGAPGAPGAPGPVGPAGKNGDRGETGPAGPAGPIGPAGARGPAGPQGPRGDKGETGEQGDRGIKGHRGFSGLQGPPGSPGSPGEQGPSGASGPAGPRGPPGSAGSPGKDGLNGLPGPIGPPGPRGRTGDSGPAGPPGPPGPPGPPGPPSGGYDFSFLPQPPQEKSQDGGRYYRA
Chain of rat type I collagen (rat, UniProt P02454 152-1207; P02466 86-1125) (P02466 86-1125, chain 2 of 2): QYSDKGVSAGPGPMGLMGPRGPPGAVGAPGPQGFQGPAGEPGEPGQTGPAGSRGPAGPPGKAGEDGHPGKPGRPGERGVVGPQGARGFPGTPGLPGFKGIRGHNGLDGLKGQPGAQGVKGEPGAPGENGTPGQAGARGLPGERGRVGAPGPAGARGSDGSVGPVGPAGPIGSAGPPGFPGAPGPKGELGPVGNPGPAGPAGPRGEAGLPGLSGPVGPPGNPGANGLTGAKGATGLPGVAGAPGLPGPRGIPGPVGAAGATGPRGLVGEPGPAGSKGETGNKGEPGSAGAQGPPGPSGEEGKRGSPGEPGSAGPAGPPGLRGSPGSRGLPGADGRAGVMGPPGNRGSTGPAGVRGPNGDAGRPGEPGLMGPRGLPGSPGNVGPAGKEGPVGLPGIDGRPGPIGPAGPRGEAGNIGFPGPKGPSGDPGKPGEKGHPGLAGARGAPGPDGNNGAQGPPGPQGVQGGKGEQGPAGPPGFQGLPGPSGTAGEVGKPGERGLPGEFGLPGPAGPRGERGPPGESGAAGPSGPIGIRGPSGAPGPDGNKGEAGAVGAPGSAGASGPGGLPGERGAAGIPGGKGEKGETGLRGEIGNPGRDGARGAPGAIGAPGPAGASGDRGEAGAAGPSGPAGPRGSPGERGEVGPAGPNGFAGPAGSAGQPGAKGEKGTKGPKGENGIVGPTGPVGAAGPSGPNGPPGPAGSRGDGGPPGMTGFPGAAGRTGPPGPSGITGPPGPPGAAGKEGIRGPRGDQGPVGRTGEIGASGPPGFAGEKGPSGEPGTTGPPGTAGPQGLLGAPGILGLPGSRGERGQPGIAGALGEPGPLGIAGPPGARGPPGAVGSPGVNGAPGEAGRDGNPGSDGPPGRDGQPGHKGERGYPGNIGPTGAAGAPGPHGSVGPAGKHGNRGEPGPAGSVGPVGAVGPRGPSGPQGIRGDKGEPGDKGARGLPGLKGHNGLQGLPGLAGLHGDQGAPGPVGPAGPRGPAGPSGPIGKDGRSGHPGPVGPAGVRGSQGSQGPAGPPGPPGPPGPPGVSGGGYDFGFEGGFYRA

Molecule | electron density distribution of collagen fiber (TEM) (type I collagen fiber) | SAED arc-shaped patterns (hkl) of hydroxyapatite (type I collagen fiber) | calcium and phosphate distribution (EDS) (type I collagen fiber) | fiber mineralization (type I collagen fiber) | Rmax (rat type I collagen [1]) [RU] | kon (rat type I collagen [1]) [M⁻¹ s⁻¹] | koff (rat type I collagen [1]) [s⁻¹] | plugging rate of dentinal tubules vs control ([2]; artificial saliva 2 w, n = 9) | dentinal tubule diameters (SEM surface) [2] | mineral depth in dentin tubules (SEM cross section) [2] [μm] | mineral growth on dentin (SEM surface) [2] | morphology of particles [3] | Kd (rat type I collagen [7]) [µM] | also measured
CC(C)C[C@H](NC(=O)[C@H](Cc1c[nH]c2ccccc12)NC(=O)[C@H](CS)NC(=O)[C@H](CO)NC(=O)[C@H](Cc1c[nH]c2ccccc12)NC(=O)[C@H](Cc1c[nH]c2ccccc12)NC(=O)[C@H](CC(=O)O)NC(=O)[C@@H](N)CS)C(=O)N[C@@H](CC(=O)O)C(=O)N[C@H](C(=O)N[C@@H](CC(C)C)C(=O)N[C@@H](CCCCN)C(=O)N[C@@H](CC(=O)O)C(=O)O)C(C)C [MDP-a] (H-CDWWSCWLDVLKD-OH; N-terminus and C-terminus assumed) | increase in electron density, the distribution along the collagen fiber was notably uneven, with a substantial amount of electrons present outside the fiber | 002,300 | more scattered along the fiber axis | evident fiber mineralization | 53152.0 | 32900 | 0.594 | increased significantly | significantly reduced | 7 | dense mineral growth was observed on the surface and inside the dentinal tubules | uneven, dense, spherical aggregated particles | – | –
CC(C)C[C@H](NC(=O)[C@H](CC(N)=O)NC(=O)[C@H](CS)NC(=O)[C@H](CO)NC(=O)[C@H](CCC(=O)O)NC(=O)[C@H](CCCCN)NC(=O)[C@@H]1CCCN1C(=O)[C@@H](N)CS)C(=O)N[C@@H](Cc1ccccc1)C(=O)N[C@H](C(=O)N[C@@H](CC(C)C)C(=O)N[C@@H](CCCCN)C(=O)N[C@@H](CC(=O)O)C(=O)N[C@@H](CC(=O)O)C(=O)N[C@@H](CO)C(=O)N[C@@H](CO)C(=O)N[C@@H](CC(=O)O)C(=O)N[C@@H](CO)C(=O)N[C@@H](CO)C(=O)N[C@@H](CC(=O)O)C(=O)N[C@@H](CO)C(=O)N[C@@H](CO)C(=O)O)C(C)C [MDP-3DSS] (H-CPKESCNLFVLKDDSSDSSDSS-OH; N-terminus and C-terminus assumed) | uniform and dense electron distribution, with significantly increased electron density, indicating a highly mineralized structure | 002,112,401,122 | highly concentrated along the fiber axis, with a minimal presence of these ions outside the fiber | evident fiber mineralization | 65526.7 | 30800 | 0.58 | increased significantly | significantly reduced | 7 | dense mineral growth was observed on the surface and inside the dentinal tubules | aggregated particles arranged in loose chains | – | residual mineral content (TGA) (collagen membrane [4]): highest residual mineral content; plugging rate of dentinal tubules, MDP-3DSS vs MDP-a ([2]; artificial saliva 2 w, n = 9, p = 0.0019): greater plugging rate of dentinal tubules; elastic modulus and microhardness relative to sound dentin [5]: closer to those of sound dentin group; calcium ion adsorption by collagen membrane, MDP-3DSS vs MDP-a (collagen membrane [6]): promoted the adsorption of calcium ions by collagen more effectively than MDP-a
CC(C)C[C@H](NC(=O)[C@H](CC(N)=O)NC(=O)[C@H](CS)NC(=O)[C@H](CO)NC(=O)[C@H](CCC(=O)O)NC(=O)[C@H](CCCCN)NC(=O)[C@@H]1CCCN1C(=O)[C@@H](N)CS)C(=O)N[C@@H](Cc1ccccc1)C(=O)N[C@H](C(=O)N[C@@H](CC(C)C)C(=O)N[C@@H](CCCCN)C(=O)N[C@@H](CC(=O)O)C(=O)O)C(C)C [CBP1495, reference compound] (H-CPKESCNLFVLKD-OH; N-terminus and C-terminus assumed) | – | – | – | – | 190942.7 | 10600 | 0.624 | – | – | – | – | – | – | binding to type I collagen (type I collagen): can bind to type I collagen with strong affinity
CPKESCNLFVLKD [CBP1495] | – | – | – | – | – | – | – | – | – | – | – | – | 59 | –
CPKESCNLFVLKDDSSDSSDSS [MDP-3DSS] | – | – | – | – | – | – | – | – | – | – | – | – | 18.9 | –
CDWWSCWLDVLKD [MDP-a] | – | – | – | – | – | – | – | – | – | – | – | – | 18 | –
